Results pooled from the literature.
Protocols differ between the studies behind these lines.
Target: D(3) dopamine receptor (DRD3, Homo sapiens, UniProt P35462)
Technique: radioligand

observed | notes | Ki | SMILES
ligand displacement |  | 1 nM | O=C1c2ccccc2CCN1CCCCN1CCN(c2cccc(Cl)c2Cl)CC1
cell-free assay |  | 0.4 nM | COc1ccccc1N1CCN(CCCCNC(=O)c2cc3cc(OCCF)ccc3[nH]2)CC1
ligand displacement | cell membranes | 274 nM | CC1Cc2ccccc2N1C(=O)NCCCCN(C)[C@H]1CNc2ccccc2C1 (stereo partly drawn)
ligand displacement |  | 832 nM | Oc1ccc(CCC2=NCCN2CCc2ccccc2)cc1
ligand displacement | cell membranes | 54.6 nM | CN(C[C@@H]1C[C@H]1CCNC(=O)c1cc2ccccc2[nH]1)[C@@H]1Cc2cccc3[nH]c(=O)n(c23)C1
cell-free assay |  | 1910 nM | CCOc1c(O)cc(Br)c2c1CN1CCc3cc(OCC(F)F)c(O)cc3[C@@H]1C2
cell-free assay |  | 3090 nM | CCCCN1CCC(COC(=O)c2ccc(N)c(OCF)c2)CC1
ligand displacement | cell membranes | 300 nM | C[C@@H]1Cc2ccccc2N1C(=O)NCCCCN(C)[C@@H]1Cc2cccc3[nH]c(=O)n(c23)C1
ligand displacement |  | > 10000 nM | COc1ccc(CCC2=NCCN2CCc2ccccc2)cc1
ligand displacement |  | 208 nM | COc1ccc2c(c1)C(=O)N(CCN1CCN(c3ccccc3OC)CC1)C2
ligand displacement |  | > 10000 nM | Oc1cccc(CCC2=NCCN2CCc2ccccc2)c1
cell-free assay |  | > 10000 nM | CCN(CC)c1ccc(C2Nc3ccc(C(=O)c4ccccc4)cc3NC3=C2C(=O)CC(C)(C)C3)cc1 (stereo not drawn)
